Activity calls are given as the source filed them. The calls are words filed in the database; no cut-off is given here.
Tests used:
[1] = biological target: T1, Protein kinase C delta type (Homo sapiens, UniProt Q05655); test: Displacement of [3H]PDBu form human PKCdelta in presence of plasma membrane lipid mimetic mixture
Method in brief: (§1)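 [3H]PDBu competition on individual recombinant human PKC isozymes in 100 μg/mL total lipid mimicking the plasma-membrane inner leaflet (PC/PE/PS/PI/cholesterol 12:35:22:9:21); ID50 fitted to a sigmoidal competition curve, Ki = ID50/(1 + L/Kd); three independent determinations, mean ± SEM.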
Target sequence in this assay (Q05655 whole entry): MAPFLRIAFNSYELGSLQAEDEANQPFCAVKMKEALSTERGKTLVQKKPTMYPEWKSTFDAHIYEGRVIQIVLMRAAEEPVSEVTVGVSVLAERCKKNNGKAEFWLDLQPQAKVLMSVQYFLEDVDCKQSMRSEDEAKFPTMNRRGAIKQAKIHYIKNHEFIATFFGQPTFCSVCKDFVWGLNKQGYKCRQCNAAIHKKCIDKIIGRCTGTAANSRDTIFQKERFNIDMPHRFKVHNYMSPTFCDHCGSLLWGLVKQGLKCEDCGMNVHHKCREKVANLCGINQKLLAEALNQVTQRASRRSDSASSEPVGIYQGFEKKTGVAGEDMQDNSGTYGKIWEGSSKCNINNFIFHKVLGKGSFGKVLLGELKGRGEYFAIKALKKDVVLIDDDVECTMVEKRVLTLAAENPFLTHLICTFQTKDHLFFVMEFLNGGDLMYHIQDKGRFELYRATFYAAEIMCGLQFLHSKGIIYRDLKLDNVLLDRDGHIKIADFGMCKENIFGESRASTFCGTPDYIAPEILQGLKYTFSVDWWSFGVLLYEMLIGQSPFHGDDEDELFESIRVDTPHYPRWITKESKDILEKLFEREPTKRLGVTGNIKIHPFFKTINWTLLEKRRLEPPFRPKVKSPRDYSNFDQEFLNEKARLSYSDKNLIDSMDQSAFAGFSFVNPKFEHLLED

[2] = biological target: T2, Protein kinase C gamma type (Homo sapiens, UniProt P05129); test: Displacement of [3H]PDBu form human PKCgamma in presence of plasma membrane lipid mimetic mixture; method in brief: as §1
[3] = biological target: T3, Protein kinase C beta type (Homo sapiens, UniProt P05771); test: Displacement of [3H]PDBu form human PKCbeta in presence of phosphatidylserine
Method in brief: (§2)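 Recombinant human PKC isozyme, single isozyme per assay, with 100 μg/mL phosphatidylserine; competition of unlabeled ligand against [20-3H]PDBu binding; ID50 from least-squares sigmoidal fit, converted to Ki = ID50/(1 + L/Kd), L being free [3H]PDBu at ID50; mean ± SEM of three independent experiments.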

[4] = Membrane binding affinity to synthetic dimyristoylphosphatidylcholine/polydiacetylene vesicles assessed as increase in fluorescence chromatic response by fluorescence spectroscopy; assay type: physicochemical
Method in brief: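 DMPC/10,12-tricosadiynoic acid vesicles polymerized at 254 nm for 30 s, used at 0.5 mM total lipid in 50 mM Tris, pH 8; compounds in DMSO mixed with vesicles before buffer addition; fluorescence read at 485/555 nm excitation/emission, expressed as % of fully transformed red vesicles over a dose range.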

[5] = biological target: T2, Protein kinase C gamma type; test: Displacement of [3H]PDBu form human PKCgamma in presence of phosphatidylserine; method in brief: as §2
[6] = biological target: T1, Protein kinase C delta type; test: Displacement of [3H]PDBu form human PKCdelta in presence of phosphatidylserine; method in brief: as §2
Target sequence in this assay (Q05655 whole entry): as above

[7] = biological target: T4, Protein kinase C epsilon type (Homo sapiens, UniProt Q02156); test: Displacement of [3H]PDBu form human PKCepsilon in presence of phosphatidylserine; method in brief: as §2
T4 sequence (Q02156 whole entry): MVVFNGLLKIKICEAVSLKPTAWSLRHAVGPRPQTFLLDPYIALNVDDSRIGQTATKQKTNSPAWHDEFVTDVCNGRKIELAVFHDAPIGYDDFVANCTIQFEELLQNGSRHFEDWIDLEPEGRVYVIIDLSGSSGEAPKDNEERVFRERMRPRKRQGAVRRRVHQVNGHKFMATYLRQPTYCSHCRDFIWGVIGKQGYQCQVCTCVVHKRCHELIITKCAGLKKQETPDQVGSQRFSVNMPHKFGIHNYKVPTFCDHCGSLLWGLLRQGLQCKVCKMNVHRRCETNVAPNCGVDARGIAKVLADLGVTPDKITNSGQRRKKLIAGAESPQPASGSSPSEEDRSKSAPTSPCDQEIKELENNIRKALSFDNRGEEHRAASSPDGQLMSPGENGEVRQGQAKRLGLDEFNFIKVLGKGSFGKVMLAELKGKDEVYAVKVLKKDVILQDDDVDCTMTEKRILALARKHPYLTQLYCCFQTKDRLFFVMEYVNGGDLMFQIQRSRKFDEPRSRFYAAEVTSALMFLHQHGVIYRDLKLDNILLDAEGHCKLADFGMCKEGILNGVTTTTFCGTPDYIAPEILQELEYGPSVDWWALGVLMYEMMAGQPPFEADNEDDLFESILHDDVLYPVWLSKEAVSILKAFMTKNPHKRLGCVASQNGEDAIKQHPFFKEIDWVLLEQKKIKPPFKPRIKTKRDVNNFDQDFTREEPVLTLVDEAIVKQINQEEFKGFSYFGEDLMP

[8] = biological target: T5, Protein kinase C alpha type (Homo sapiens, UniProt P17252); test: Displacement of [3H]PDBu form human PKCalpha in presence of phosphatidylserine; method in brief: as §2
[9] = biological target: T4, Protein kinase C epsilon type; test: Displacement of [3H]PDBu form human PKCepsilon in presence of plasma membrane lipid mimetic mixture; method in brief: as §1
[10] = biological target: T5, Protein kinase C alpha type; test: Activation of GFP-tagged PKCalpha expressed in CHO cells assessed as isozyme translocation from cytosol to plasma membrane at 10 uM by confocal microscopy; assay type: cell-based
Method in brief: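 GFP-PKCα transiently transfected (Lipofectamine) into CHO cells grown in F12-K with 10% FBS; cells given 10 μM compound and redistribution followed over time by confocal microscopy (488 nm argon excitation), images every 30 s; kinetics of plasma-membrane translocation scored from four independent experiments.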

[11] = biological target: T3, Protein kinase C beta type; test: Displacement of [3H]PDBu form human PKCbeta in presence of plasma membrane lipid mimetic mixture; method in brief: as §1
[12] = biological target: T5, Protein kinase C alpha type; test: Displacement of [3H]PDBu form human PKCalpha in presence of plasma membrane lipid mimetic mixture; method in brief: as §1
[13] = biological target: T1, Protein kinase C delta type; test: Activation of GFP-tagged PKCdelta expressed in CHO cells assessed as isozyme translocation from cytosol to internal membrane at 10 uM by confocal microscopy; assay type: cell-based
Method in brief: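 CHO cells in F12-K/10% FBS transiently transfected with GFP-PKCδ, exposed to 10 μM compound; confocal imaging at 488 nm every 30 s after addition; relative localization to plasma, nuclear and internal membranes scored semi-quantitatively (+ marks) over three independent experiments.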
Target sequence in this assay (Q05655 whole entry, looked up): as the sequence (Q05655 whole entry) above

[14] = system: LNCaP; test: Induction of apoptosis in human LNCAP cells after 48 hrs by flow cytometry relative to PMA; assay type: functional, cell-based
Method in brief: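 LNCaP cells in RPMI-1640/10% FBS, plated at ~60% confluency, treated with a concentration series for 48 h alongside 1 μM PMA; stained with YO-PRO-1 (1 μM final, 20 min, 4 °C, dark) then 7-AAD (5 μg/mL final, 10 min) and analyzed by flow cytometry; YO-PRO-1-positive cells taken as apoptotic, % of total; three experiments.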

T3 sequence (P05771 whole entry): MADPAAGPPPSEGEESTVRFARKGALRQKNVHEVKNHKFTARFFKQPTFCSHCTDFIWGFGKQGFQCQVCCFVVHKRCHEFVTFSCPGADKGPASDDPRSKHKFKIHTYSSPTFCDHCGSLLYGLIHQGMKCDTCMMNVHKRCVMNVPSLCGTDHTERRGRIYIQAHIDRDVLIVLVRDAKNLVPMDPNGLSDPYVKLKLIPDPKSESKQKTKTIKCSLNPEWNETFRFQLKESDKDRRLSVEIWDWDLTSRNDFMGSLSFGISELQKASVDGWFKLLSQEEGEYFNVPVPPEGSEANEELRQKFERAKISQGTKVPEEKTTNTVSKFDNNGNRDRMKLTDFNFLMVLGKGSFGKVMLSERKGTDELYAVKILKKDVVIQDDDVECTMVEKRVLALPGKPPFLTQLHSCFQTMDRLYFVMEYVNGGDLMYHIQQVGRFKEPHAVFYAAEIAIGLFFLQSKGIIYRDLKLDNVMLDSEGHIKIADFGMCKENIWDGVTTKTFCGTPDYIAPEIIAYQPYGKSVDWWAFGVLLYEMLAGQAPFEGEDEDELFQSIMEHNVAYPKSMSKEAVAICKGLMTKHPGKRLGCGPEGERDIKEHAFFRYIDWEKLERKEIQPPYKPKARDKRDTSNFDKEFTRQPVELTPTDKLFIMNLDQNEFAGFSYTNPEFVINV

Row | SMILES | Ki [1] [µM] | Ki [2] [µM] | Ki [3] [µM] | Activity [4] | Ki [5] [µM] | Ki [6] [µM] | Ki [7] [µM] | Ki [8] [µM] | Ki [9] [µM] | Activity [10] | Ki [11] [µM] | Ki [12] [µM] | Activity [13] | Activity [14]
1 | CC(C)=C1CC(CO)(COC(=O)CCCOc2ccc(C#Cc3ccc(C)cc3)cc2)OC1=O (stereo unspecified) | 0.0116 | 0.0317 | 0.0152 | Active | 0.0123 | 0.0119 | 0.0379 | 0.0195 | 0.0319 | Active | 0.0438 | 0.076 | – | –
2 | CC(C)=C1CC(CO)(COC(=O)c2ccc(C#Cc3ccc(C)cc3)cc2)OC1=O (stereo unspecified) | 0.00274 | 0.0157 | 0.0041 | Active | 0.0062 | 0.0054 | 0.01 | 0.006 | 0.0083 | Active | 0.0126 | 0.0158 | – | –
3 | CC(C)=C1CC(CO)(COC(=O)COc2ccc(C#Cc3ccc(C)cc3)cc2)OC1=O (stereo unspecified) | 0.0477 | 0.14 | 0.076 | Active | 0.0508 | 0.0464 | 0.268 | 0.038 | 0.147 | Active | 0.1 | 0.165 | Active | Active
4 | CC(C)=C1CC(CO)(COC(=O)CCOc2ccc(C#Cc3ccc(C)cc3)cc2)OC1=O (stereo unspecified) | 0.0313 | 0.078 | 0.057 | Active | 0.035 | 0.0358 | 0.153 | 0.0208 | 0.0787 | Active | 0.066 | 0.143 | Active | –

— ChEMBL document CHEMBL1138492, “Conformationally constrained analogues of diacylglycerol (DAG). 31. Modulation of the biological properties of diacylgycerol lactones (DAG-lactones) containing rigid-rod acyl groups separated from the core lactone by spacer units of different lengths” (J Med Chem, 2009)
